ChEMBL document CHEMBL2413060, “Synthesis, biological evaluation and molecular docking studies of some pyrimidine derivatives” (2013)
Converted amounts (≈) assume the structure as drawn.

Assays:
Type in all cases: functional
RPMI-8226 = assay: Cytotoxicity against human RPMI8226 cells assessed as growth inhibition at 10 uM; conditions: read-out: GI
Outline: (§1)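 Single-dose screen on human tumour cell lines. Growth of treated cells is expressed as percent of untreated growth, plotted as a mean graph, and reported as percent growth inhibition.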

CCRF-CEM = assay: Cytotoxicity against human CCRF-CEM cells assessed as growth inhibition at 10 uM; conditions: read-out: GI
Pseudomonas aeruginosa [1] = assay: Antibacterial activity against Pseudomonas aeruginosa ATCC 9027 after 24 hrs by two-fold serial dilution method relative to ofloxacin
Shigella flexneri [2] = assay: Antibacterial activity against Shigella flexneri ATCC 15391 after 24 hrs by two-fold serial dilution method relative to ofloxacin
Shigella flexneri [3] = assay: Antibacterial activity against Shigella flexneri ATCC 15391 after 24 hrs by two-fold serial dilution method; conditions: ATCC 15391, 24 h
Outline: (§2)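 Two-fold serial broth dilution in sterile nutrient broth at 500, 250, 125, 62.5, 31.25, 15.63, 7.82 and 3.91 µg/ml, with dimethylformamide ≤2.5%. Organisms were pre-grown 24 h in broth, and 0.1 ml inoculum was added per 5 ml tube. Tubes were incubated at 37°C, 24 h for bacteria and 48 h for fungi. MIC was taken as the lowest concentration giving no turbidity.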

Candida albicans [4] = assay: Antifungal activity against Candida albicans ATCC 2091 assessed as diameter of inhibition zone at 1 mg/ml after 48 hrs by cup diffusion method (reference value: 22 mm); conditions: ATCC 2091, 48 h, read-out: DIZ
Shigella flexneri [5] = assay: Antibacterial activity against Shigella flexneri ATCC 15391 assessed as diameter of inhibition zone at 1 mg/ml after 24 hrs by cup diffusion method (reference value: 17 mm); conditions: ATCC 15391, 24 h, read-out: DIZ
Staphylococcus aureus [6] = assay: Antibacterial activity against Staphylococcus aureus ATCC 6538P assessed as diameter of inhibition zone at 1 mg/ml after 24 hrs by cup diffusion method (reference value: 15 mm); conditions: read-out: DIZ
Pseudomonas aeruginosa [7] = assay: Antibacterial activity against Pseudomonas aeruginosa ATCC 9027 assessed as diameter of inhibition zone at 1 mg/ml after 24 hrs by cup diffusion method (reference value: 16 mm); conditions: ATCC 9027, 24 h, read-out: DIZ
T47D = assay: Cytotoxicity against human T47D cells assessed as growth inhibition at 10 uM; conditions: read-out: GI; outline: as §1
NCI/ADR-RES = assay: Cytotoxicity against human NCI/ADR-RES cells assessed as growth inhibition at 10 uM; conditions: read-out: GI; outline: as §1
PC-3 = assay: Cytotoxicity against human PC3 cells assessed as growth inhibition at 10 uM; conditions: read-out: GI; outline: as §1
MCF7 = assay: Cytotoxicity against human MCF7 cells assessed as growth inhibition at 10 uM; conditions: read-out: GI; outline: as §1
TK-10 = assay: Cytotoxicity against human TK10 cells assessed as growth inhibition at 10 uM; conditions: read-out: GI
Outline: (§3)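 Single-dose screen in a sixty-cell human tumour line panel; percent growth of treated cells relative to untreated was read and reported as percentage growth inhibition, shown as a mean graph. Compounds meeting the threshold inhibition criteria went on to five-dose testing.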

CAKI-1 = assay: Cytotoxicity against human Caki1 cells assessed as growth inhibition at 10 uM; conditions: read-out: GI
A498 = assay: Cytotoxicity against human A498 cells assessed as growth inhibition at 10 uM; conditions: read-out: GI
SK-OV-3 = assay: Cytotoxicity against human SKOV3 cells assessed as growth inhibition at 10 uM; conditions: read-out: GI; outline: as §1
IGROV-1 = assay: Cytotoxicity against human IGROV1 cells assessed as growth inhibition at 10 uM; conditions: read-out: GI
UACC-62 = assay: Cytotoxicity against human UACC62 cells assessed as growth inhibition at 10 uM; conditions: read-out: GI; outline: as §3
SK-MEL-2 = assay: Cytotoxicity against human SK-MEL-2 cells assessed as growth inhibition at 10 uM; conditions: read-out: GI; outline: as §1
M14 = assay: Cytotoxicity against human M14 cells assessed as growth inhibition at 10 uM; conditions: read-out: GI
Malme-3M = assay: Cytotoxicity against human MALME-3M cells assessed as growth inhibition at 10 uM; conditions: read-out: GI
SNB-75 = assay: Cytotoxicity against human SNB75 cells assessed as growth inhibition at 10 uM; conditions: read-out: GI; outline: as §1
SF-295 = assay: Cytotoxicity against human SF295 cells assessed as growth inhibition at 10 uM; conditions: read-out: GI; outline: as §1
HCC 2998 = assay: Cytotoxicity against human HCC2998 cells assessed as growth inhibition at 10 uM; conditions: read-out: GI
NCI-H522 = assay: Cytotoxicity against human NCI-H522 cells assessed as growth inhibition at 10 uM; conditions: read-out: GI; outline: as §1
NCI-H460 = assay: Cytotoxicity against human NCI-H460 cells assessed as growth inhibition at 10 uM; conditions: read-out: GI; outline: as §1
HOP-92 = assay: Cytotoxicity against human HOP92 cells assessed as growth inhibition at 10 uM; conditions: read-out: GI
HOP-62 = assay: Cytotoxicity against human HOP62 cells assessed as growth inhibition at 10 uM; conditions: read-out: GI
[8] = Cytotoxicity against human EKVX cells assessed as growth inhibition at 10 uM; conditions: read-out: GI
SR = assay: Cytotoxicity against human SR cells assessed as growth inhibition at 10 uM; conditions: read-out: GI; outline: as §1
NCI-H23 = assay: Cytotoxicity against human NCI-H23 cells assessed as growth inhibition at 10 uM; conditions: read-out: GI; outline: as §1
Candida albicans [9] = assay: Antifungal activity against Candida albicans ATCC 2091 after 48 hrs by two-fold serial dilution method; conditions: ATCC 2091, 48 h; outline: as §2
Candida albicans [10] = assay: Antifungal activity against Candida albicans ATCC 2091 after 48 hrs by two-fold serial dilution method relative to clotrimazole
Pseudomonas aeruginosa [11] = assay: Antibacterial activity against Pseudomonas aeruginosa ATCC 9027 after 24 hrs by two-fold serial dilution method; conditions: ATCC 9027, 24 h; outline: as §2
Staphylococcus aureus [12] = assay: Antibacterial activity against Staphylococcus aureus ATCC 6538P after 24 hrs by two-fold serial dilution method; outline: as §2
K562 = assay: Cytotoxicity against human K562 cells assessed as growth inhibition at 10 uM; conditions: read-out: GI
RXF 393 = assay: Cytotoxicity against human RXF393 cells assessed as growth inhibition at 10 uM; conditions: read-out: GI; outline: as §1
UO-31 = assay: Cytotoxicity against human UO31 cells assessed as growth inhibition at 10 uM; conditions: read-out: GI; outline: as §3
OVCAR-8 = assay: Cytotoxicity against human OVCAR8 cells assessed as growth inhibition at 10 uM; conditions: read-out: GI; outline: as §1

Row | MIC (Shigella flexneri [3]) [µg/mL] | MIC (Pseudomonas aeruginosa [11]) [µg/mL] | SMILES | inhibition of growth at 10 µM (RPMI-8226) [%] | Activity (Pseudomonas aeruginosa [1]) [%] | Activity (Shigella flexneri [2]) [%] | zone of inhibition at 1000 µg/mL (Candida albicans [4]) [mm] | zone of inhibition at 1000 µg/mL (Shigella flexneri [5]) [mm] | zone of inhibition at 1000 µg/mL (Staphylococcus aureus [6]) [mm] | zone of inhibition at 1000 µg/mL (Pseudomonas aeruginosa [7]) [mm] | inhibition of growth at 10 µM (NCI/ADR-RES) [%] | inhibition of growth at 10 µM (IGROV-1) [%] | inhibition of growth at 10 µM (M14) [%] | inhibition of growth at 10 µM (Malme-3M) [%] | inhibition of growth at 10 µM (HCC 2998) [%] | inhibition of growth at 10 µM (HOP-92) [%] | inhibition of growth at 10 µM (SR) [%] | also measured
1 | 125 (≈ 434 µM) |  | N#Cc1c(N2CCOCC2)nc(=S)[nH]c1-c1ccco1 | 57 | 60 | 60 | 22 | 22 | 15 | 16 | 59.8 | 79.3 | 60.2 | 97.8 | 121 | 112 | 82.2 | inhibition of growth at 10 µM (CCRF-CEM): 50.4%; inhibition of growth at 10 µM (T47D): 81.1%; inhibition of growth at 10 µM (PC-3): 57.4%; inhibition of growth at 10 µM (MCF7): 73.3%; inhibition of growth at 10 µM (TK-10): 52.9%; inhibition of growth at 10 µM (CAKI-1): 41.8%; inhibition of growth at 10 µM (A498): 101%; inhibition of growth at 10 µM (SK-OV-3): 45%; inhibition of growth at 10 µM (UACC-62): 56.7%; inhibition of growth at 10 µM (SK-MEL-2): 63%; inhibition of growth at 10 µM (SNB-75): 84.1%; inhibition of growth at 10 µM (SF-295): 52.6%; inhibition of growth at 10 µM (NCI-H522): 50.4%; inhibition of growth at 10 µM (NCI-H460): 49.9%; inhibition of growth at 10 µM (HOP-62): 64.2%; inhibition of growth at 10 µM [8]: 51.2%
2 | 125 (≈ 422 µM) |  | N#Cc1c(N2CCCCC2)nc(=S)[nH]c1-c1ccccc1 |  | 60 | 60 | 22 | 20 | 15 | 16 | 75.8 |  |  | 48.7 |  | 44.5 | 44.6 | inhibition of growth at 10 µM (NCI-H23): 81.2%
3 |  | 125 (≈ 315 µM) | N#Cc1c(-c2ccccc2)nc(SCC(=O)Nc2ccc(Cl)cc2)[nH]c1=O |  |  |  | 30 | 17 | 20 | 22 |  |  | 45 |  | 84.4 |  |  | MIC (Candida albicans [9]): 125 µg/mL (≈ 315 µM); Activity (Candida albicans [10]): 75%; MIC (Staphylococcus aureus [12]): 3.91 µg/mL (≈ 9.85 µM)
4 |  |  | Cn1c(N2CCOCC2)nc(-c2ccc([N+](=O)[O-])cc2)c(C#N)c1=O | 39.7 |  |  | 22 | 17 | 15 | 16 |  | 40.1 |  |  |  | 44.3 |  | inhibition of growth at 10 µM (K562): 41.8%; inhibition of growth at 10 µM (RXF 393): 47.7%
5 |  | 125 (≈ 324 µM) | Cn1c(N2CCN(Cc3ccccc3)CC2)nc(-c2ccccc2)c(C#N)c1=O |  |  |  | 22 | 17 | 17 | 18 |  |  |  |  |  |  |  | inhibition of growth at 10 µM (UO-31): 49.1%; inhibition of growth at 10 µM (OVCAR-8): 54.6%
